# ChEMBL document CHEMBL4689842, “EUbOPEN Chemogenomics Library wave 1” (2021)
# Tested on: Fibroblast
# Assay: Multiplex assay against human fibroblast
# Format: toxicity, cell-based
# How it was run: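 Live cells were stained at seeding with Hoechst33342, BioTracker Green Microtubule Cytoskeleton Dye, MitoTracker Red and Annexin V Alexa Fluor 680, then imaged on a CQ1 microscope at 37°C and 5% CO2 after compound addition. CellPathfinder machine-learning gating split cells into Hoechst high-intensity objects or normal cells. Normal cells were split into healthy, pyknosed or fragmented nuclei, and pyknosed cells into mitotic or apoptotic. Tubulin, mitochondrial-mass and membrane-permeability phenotypes are per cents of healthy-nucleus cells.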
# [1] = 12 h, 1 µM, compound concentration 1 uM, replicate 1
# [2] = 12 h, 1 µM, compound concentration 1 uM, replicate 2
# [3] = 12 h, 10 µM, compound concentration 10 uM, replicate 1
# [4] = 12 h, 10 µM, compound concentration 10 uM, replicate 2
# [5] = 24 h, 1 µM, compound concentration 1 uM, replicate 1
# [6] = 24 h, 1 µM, compound concentration 1 uM, replicate 2
# [7] = 24 h, 10 µM, compound concentration 10 uM, replicate 1
# [8] = 24 h, 10 µM, compound concentration 10 uM, replicate 2
# [9] = 48 h, 1 µM, compound concentration 1 uM, replicate 1
# [10] = 48 h, 1 µM, compound concentration 1 uM, replicate 2
# [11] = 48 h, 10 µM, compound concentration 10 uM, replicate 1
# [12] = 48 h, 10 µM, compound concentration 10 uM, replicate 2
smiles,measurement,setting,value
C[C@@H](NCCCc1cccc(C(F)(F)F)c1)c1cccc2ccccc12.Cl [CINACALCET HYDROCHLORIDE],Population Apoptotic (%),[1],59%
same,Population Fragmented Nuclei (%),[1],22%
same,Population Healthy Nuclei (%),[1],46%
same,Population Hoechst High Intensity Objects (%),[1],16%
same,Population Membrane Permeable-Phenotype (%),[1],12%
same,Population Mitochondria Different-Phenotype (%),[1],14%
same,Population Mitotic Cells (%),[1],40%
same,Population Normal (%),[1],84%
same,Population Pyknosed Nuclei (%),[1],30%
same,Population Tubulin-Different-Phenotype (%),[1],57%
same,Total Cell Count,[1],125
same,Population Apoptotic (%),[2],33%
same,Population Fragmented Nuclei (%),[2],10%
same,Population Healthy Nuclei (%),[2],76%
same,Population Hoechst High Intensity Objects (%),[2],9%
same,Population Membrane Permeable-Phenotype (%),[2],11%
same,Population Mitochondria Different-Phenotype (%),[2],22%
same,Population Mitotic Cells (%),[2],66%
same,Population Normal (%),[2],90%
same,Population Pyknosed Nuclei (%),[2],12%
same,Population Tubulin-Different-Phenotype (%),[2],36%
same,Total Cell Count,[2],52
same,Population Apoptotic (%),[3],57%
same,Population Fragmented Nuclei (%),[3],33%
same,Population Healthy Nuclei (%),[3],35%
same,Population Hoechst High Intensity Objects (%),[3],11%
same,Population Membrane Permeable-Phenotype (%),[3],4%
same,Population Mitochondria Different-Phenotype (%),[3],73%
same,Population Mitotic Cells (%),[3],42%
same,Population Normal (%),[3],88%
same,Population Pyknosed Nuclei (%),[3],30%
same,Total Cell Count,[3],155
same,Population Apoptotic (%),[4],88%
same,Population Fragmented Nuclei (%),[4],20%
same,Population Healthy Nuclei (%),[4],23%
same,Population Hoechst High Intensity Objects (%),[4],7%
same,Population Membrane Permeable-Phenotype (%),[4],33%
same,Population Mitochondria Different-Phenotype (%),[4],93%
same,Population Mitotic Cells (%),[4],11%
same,Population Normal (%),[4],92%
same,Population Pyknosed Nuclei (%),[4],55%
same,Population Tubulin-Different-Phenotype (%),[4],93%
same,Total Cell Count,[4],68
same,Population Apoptotic (%),[5],38%
same,Population Fragmented Nuclei (%),[5],25%
same,Population Healthy Nuclei (%),[5],50%
same,Population Hoechst High Intensity Objects (%),[5],15%
same,Population Membrane Permeable-Phenotype (%),[5],16%
same,Population Mitochondria Different-Phenotype (%),[5],12%
same,Population Mitotic Cells (%),[5],61%
same,Population Normal (%),[5],84%
same,Population Pyknosed Nuclei (%),[5],24%
same,Population Tubulin-Different-Phenotype (%),[5],65%
same,Total Cell Count,[5],128
same,Population Apoptotic (%),[6],36%
same,Population Fragmented Nuclei (%),[6],8%
same,Population Healthy Nuclei (%),[6],69%
same,Population Hoechst High Intensity Objects (%),[6],7%
same,Population Membrane Permeable-Phenotype (%),[6],5%
same,Population Mitochondria Different-Phenotype (%),[6],26%
same,Population Mitotic Cells (%),[6],63%
same,Population Normal (%),[6],92%
same,Population Pyknosed Nuclei (%),[6],22%
same,Population Tubulin-Different-Phenotype (%),[6],17%
same,Total Cell Count,[6],53
same,Population Apoptotic (%),[7],65%
same,Population Fragmented Nuclei (%),[7],35%
same,Population Healthy Nuclei (%),[7],35%
same,Population Hoechst High Intensity Objects (%),[7],11%
same,Population Membrane Permeable-Phenotype (%),[7],10%
same,Population Mitochondria Different-Phenotype (%),[7],71%
same,Population Mitotic Cells (%),[7],34%
same,Population Normal (%),[7],88%
same,Population Pyknosed Nuclei (%),[7],28%
same,Population Tubulin-Different-Phenotype (%),[7],89%
same,Total Cell Count,[7],208
same,Population Apoptotic (%),[8],92%
same,Population Fragmented Nuclei (%),[8],15%
same,Population Healthy Nuclei (%),[8],32%
same,Population Hoechst High Intensity Objects (%),[8],24%
same,Population Membrane Permeable-Phenotype (%),[8],52%
same,Population Mitochondria Different-Phenotype (%),[8],88%
same,Population Mitotic Cells (%),[8],7%
same,Population Normal (%),[8],75%
same,Population Pyknosed Nuclei (%),[8],51%
same,Population Tubulin-Different-Phenotype (%),[8],82%
same,Total Cell Count,[8],69
same,Population Apoptotic (%),[9],46%
same,Population Fragmented Nuclei (%),[9],33%
same,Population Healthy Nuclei (%),[9],52%
same,Population Hoechst High Intensity Objects (%),[9],19%
same,Population Membrane Permeable-Phenotype (%),[9],16%
same,Population Mitochondria Different-Phenotype (%),[9],5%
same,Population Mitotic Cells (%),[9],53%
same,Population Normal (%),[9],80%
same,Population Pyknosed Nuclei (%),[9],14%
same,Population Tubulin-Different-Phenotype (%),[9],40%
same,Total Cell Count,[9],130
same,Population Apoptotic (%),[10],66%
same,Population Fragmented Nuclei (%),[10],50%
same,Population Healthy Nuclei (%),[10],47%
same,Population Hoechst High Intensity Objects (%),[10],10%
same,Population Membrane Permeable-Phenotype (%),[10],15%
same,Population Mitochondria Different-Phenotype (%),[10],4%
same,Population Mitotic Cells (%),[10],33%
same,Population Normal (%),[10],89%
same,Population Pyknosed Nuclei (%),[10],1%
same,Population Tubulin-Different-Phenotype (%),[10],58%
same,Total Cell Count,[10],169
same,Population Apoptotic (%),[11],90%
same,Population Fragmented Nuclei (%),[11],42%
same,Population Healthy Nuclei (%),[11],36%
same,Population Hoechst High Intensity Objects (%),[11],13%
same,Population Membrane Permeable-Phenotype (%),[11],5%
same,Population Mitochondria Different-Phenotype (%),[11],68%
same,Population Mitotic Cells (%),[11],10%
same,Population Normal (%),[11],86%
same,Population Pyknosed Nuclei (%),[11],20%
same,Population Tubulin-Different-Phenotype (%),[11],80%
same,Total Cell Count,[11],226
same,Population Apoptotic (%),[12],92%
same,Population Fragmented Nuclei (%),[12],35%
same,Population Healthy Nuclei (%),[12],8%
same,Population Hoechst High Intensity Objects (%),[12],23%
same,Population Membrane Permeable-Phenotype (%),[12],25%
same,Population Mitochondria Different-Phenotype (%),[12],25%
same,Population Mitotic Cells (%),[12],7%
same,Population Normal (%),[12],76%
same,Population Pyknosed Nuclei (%),[12],55%
same,Population Tubulin-Different-Phenotype (%),[12],50%
same,Total Cell Count,[12],121
